Laboratory results published in ChEMBL document CHEMBL4219175, “Synthesis and biological evaluation of aminothiazoles against Histoplasma capsulatum and Cryptococcus neoformans” (Bioorg Med Chem, 2018).
≈ marks a conversion by molar mass, not a printed value.

Experiments:
Histoplasma capsulatum [1] = assay: Antifungal activity against Histoplasma capsulatum G217B ATCC 26032 at pH 7 measured over 5 days; format: functional, organism-based; settings: G217B ATCC 26032, 120 h
How it was run: (§1)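 Yeasts pre-grown in HMM (37 °C, 5% CO2) to exponential phase, counted by hemacytometer, diluted into RPMI buffered with 25 mM HEPES (pH 7.0) or 25 mM MOPS (pH 5.0) at 5 x 10^5 per well; two-fold dilutions 40 to 0.078 µM, 37 °C, agitated twice daily. A595 read over 5 days, normalized to DMSO controls; 4-day data fitted by 4-parameter regression for IC50; MIC = ≤10% growth.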

Cryptococcus neoformans [2] = assay: Antifungal activity against wild type fluconazole-sensitive Cryptococcus neoformans serotype A H99 at pH 7 measured over 4 days; format: functional, organism-based; settings: var grubii H99 , 96 h
How it was run: (§2)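 YPD-grown exponential-phase yeasts, hemacytometer-counted, diluted into RPMI buffered to pH 7.0 with 25 mM HEPES (or pH 5.0 with […] for pH comparison) at 2 x 10^3 per well; two-fold series 40 to 0.078 µM, 37 °C, agitated twice daily. A595 followed over 4 days versus DMSO controls; day-3 turbidity fitted by 4-parameter regression for IC50; MIC = growth ≤10% of untreated.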

P388D1 = assay: Cytotoxicity against mouse P388D1 cells assessed as reduction in cell viability after 72 hrs by resazurin-based fluorescence assay; settings: P388D1, 72 h
How it was run: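 P388D1 cells in Ham's F-12 + 10% FBS + 2 mM L-glutamine seeded at 5 x 10^3 per well, adhered overnight, exposed to compounds 80 to 0.3 µM for 72 h. Viability read as resorufin fluorescence (530/590 nm) after 0.1 mM resazurin, pre-saturation time points, versus untreated cells; three biological replicates; IC50 by non-linear regression.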

[3] = Therapeutic index, ratio of IC50 for mouse P388D1 cells to IC50 for Histoplasma capsulatum G217B ATCC 26032; format: toxicity; settings: read-out: Ratio IC50
How it was run: (§3)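 Ratio of P388D1 IC50 (72 h resazurin viability, 80 to 0.3 µM) to yeast IC50 from RPMI/HEPES pH 7.0 broth dilution with A595 turbidity and 4-parameter regression.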

[4] = Therapeutic index, ratio of IC50 for mouse P388D1 cells to IC50 for wild type Cryptococcus neoformans serotype A H99; format: toxicity; settings: read-out: Ratio IC50; how it was run: as §3
[5] = Aqueous solubility of the compound at pH 5; format: physicochemical; settings: aqueous medium
[6] = Aqueous solubility of the compound at pH 7; format: physicochemical; settings: aqueous medium
[7] = Ratio of aqueous solubility at pH 5 to aqueous solubility at pH 7; format: physicochemical; settings: buffer
Histoplasma capsulatum [8] = assay: Antifungal activity against Histoplasma capsulatum G217B ATCC 26032 at pH 5 measured over 5 days; format: functional, organism-based; settings: G217B ATCC 26032, 120 h; how it was run: as §1
Cryptococcus neoformans [9] = assay: Antifungal activity against wild type fluconazole-sensitive Cryptococcus neoformans serotype A H99 at pH 5 measured over 4 days; format: functional, organism-based; settings: var grubii H99 , 96 h; how it was run: as §2
Cryptococcus neoformans [10] = assay: Antifungal activity against wild-type fluconazole-sensitive Cryptococcus neoformans serotype D B3501 measured over 4 days; format: functional, organism-based; settings: B3501, 96 h; how it was run: as §2
Cryptococcus neoformans [11] = assay: Antifungal activity against fluconazole-resistant Cryptococcus neoformans serotype A TES9 harboring erg11 mutant measured over 4 days; format: functional, organism-based; settings: TES9, 96 h; how it was run: as §2
Cryptococcus neoformans [12] = assay: Antifungal activity against fluconazole-resistant Cryptococcus neoformans serotype A MRL862 harboring erg11 mutant measured over 4 days; format: functional, organism-based; settings: MRL862, 96 h; how it was run: as §2
Histoplasma capsulatum [13] = assay: Antifungal activity against RFP expressing Histoplasma capsulatum infected in LacZ-expressing mouse P388D1 cells incubated for 6 days measured daily by fluorescence assay; format: functional, organism-based
How it was run: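 LacZ-expressing P388D1 macrophages (3x10^4 per well, adhered 3 h) infected with RFP Histoplasma yeasts at MOI 1:2 for 3 h, medium replaced with F-12 + 10% serum, overnight at 37 °C, then compound gradient added for 6 days. RFP fluorescence (530/590 nm) read daily; day-4 values relative to untreated infected cells fitted by non-linear regression; triplicate.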

Histoplasma capsulatum [14] = assay: Fungistatic activity against Histoplasma capsulatum OSU76 after 2 to 24 hrs by colony forming assay; format: functional, organism-based
[15] = Therapeutic index, ratio of IC50 for mouse P388D1 cells to IC50 for Histoplasma capsulatum OSU76; format: toxicity; settings: read-out: Ratio IC50
Cryptococcus neoformans [16] = assay: Antifungal activity against Cryptococcus neoformans TDY271 after 72 hrs by microdilution assay; format: functional, organism-based; settings: TDY271, 72 h

SMILES	IC50 (Histoplasma capsulatum [1]) [µM]	MIC90 (Histoplasma capsulatum [1]) [µM]	IC50 (Cryptococcus neoformans [2]) [µM]	MIC90 (Cryptococcus neoformans [2]) [µM]	IC50 (P388D1) [µM]	selectivity ratio [3]	selectivity ratio [4]	solubility [5] [µg/mL]	solubility [6] [µg/mL]	Ratio [7]	IC50 (Histoplasma capsulatum [8]) [µM]	MIC90 (Histoplasma capsulatum [8]) [µM]	IC50 (Cryptococcus neoformans [9]) [µM]	MIC90 (Cryptococcus neoformans [9]) [µM]	also measured
O=C(Nc1ncc(Cc2ccccn2)s1)C1CCCCC1	18.3	40 (≈ 12.1 µg/mL)	7.17	20 (≈ 6.03 µg/mL)	> 40	> 2	> 6	480 (≈ 1590 µM)	340 (≈ 1130 µM)	1.4	> 20	> 40	15.6	> 40	
O=C(Nc1ncc(Cc2cccc3ccccc23)s1)C1CCCCC1	0.48	1.25 (≈ 0.438 µg/mL)	0.67	1.25 (≈ 0.438 µg/mL)	> 40	> 83	> 60	4 (≈ 11.4 µM)	4 (≈ 11.4 µM)	1	6.75	10 (≈ 3.5 µg/mL)	3.04	5 (≈ 1.75 µg/mL)	IC50 (Cryptococcus neoformans [10]): 0.18 µM; MIC90 (Cryptococcus neoformans [10]): 0.63 µM (≈ 0.221 µg/mL); IC50 (Cryptococcus neoformans [11]): 0.2 µM; MIC90 (Cryptococcus neoformans [11]): 0.63 µM (≈ 0.221 µg/mL); IC50 (Cryptococcus neoformans [12]): 0.23 µM; MIC90 (Cryptococcus neoformans [12]): 0.63 µM (≈ 0.221 µg/mL); MIC (Histoplasma capsulatum [13]; 144 h): 2.5 µM (≈ 0.876 µg/mL); IC50 (Histoplasma capsulatum [13]; P388D1, 144 h): 1.26 µM; IC50 (Histoplasma capsulatum [14]): 0.87 µM; selectivity ratio [15]: 63; IC50 (Cryptococcus neoformans [16]): 1.25 µM
O=C(Nc1ncc(Cc2ccnc3ccccc23)s1)C1CCCCC1	3.05		3.24		13.9	5	5	130 (≈ 370 µM)	70 (≈ 199 µM)	1.9	16.8	40 (≈ 14.1 µg/mL)	4.29	10 (≈ 3.51 µg/mL)	
